Measurements: ChEMBL document CHEMBL1123929, “Investigation of peripheral cholecystokinin receptor heterogeneity by cyclic and related linear analogues of CCK26-33: synthesis and biological properties” (J Med Chem, 1987)
Non-standard residues stand in square brackets, D forms with d. Residues, ends and D or L forms follow the SMILES beside them. *: point of attachment. sY = N[C@@H](Cc1ccc(OS(=O)(=O)O)cc1)C(=O)O; Nle = CCCC[C@H](N)C(=O)O; Boc = CC(C)(C)OC(=O)*

Assays:
Cavia porcellus [1] = species: Cavia porcellus; assay: Evaluated for contractile activities of guinea pig ileum for antagonistic activity (contraction induced by 3, 10e -9M of CCK-8); format: functional
Summary of the method: (§1)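 Isolated guinea pig ileum contraction by the Hutchinson and Dockray method, with atropine present (1.5 mg/L). Agonism was tested by direct contraction. Antagonism was tested against contraction evoked by 3 × 10⁻⁹ M CCK8. Peptides were used as Na salts. Values are mean ± SEM of three separate experiments.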

Rattus norvegicus = species: Rattus norvegicus; assay: Evaluated for agonist activity measured as amylase secretion by rat pancreas; format: functional
Summary of the method: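 Rat pancreas fragments stimulated with peptide (Na salt form). Amylase released into the medium was measured with Phadebas reagent by the Ceska method. EC50 was taken from concentration–response curves. Results are means of three separate experiments, each value in triplicate.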

Cavia porcellus [2] = species: Cavia porcellus; assay: Evaluated for contractile activities of guinea pig ileum for agonistic activity; format: functional; summary of the method: as §1
Cholecystokinin receptor = target: T1, Cholecystokinin receptor (Mus musculus, UniProt O08786+P56481); assay: Binding affinity measured by inhibiting [3H]Boc[Nle28,31]CCK27-33 specific binding to Cholecystokinin receptor in mouse brain membranes at a KD concentration of 0.19 nM; format: cell membranes, Membrane
T1 sequence (O08786 whole entry): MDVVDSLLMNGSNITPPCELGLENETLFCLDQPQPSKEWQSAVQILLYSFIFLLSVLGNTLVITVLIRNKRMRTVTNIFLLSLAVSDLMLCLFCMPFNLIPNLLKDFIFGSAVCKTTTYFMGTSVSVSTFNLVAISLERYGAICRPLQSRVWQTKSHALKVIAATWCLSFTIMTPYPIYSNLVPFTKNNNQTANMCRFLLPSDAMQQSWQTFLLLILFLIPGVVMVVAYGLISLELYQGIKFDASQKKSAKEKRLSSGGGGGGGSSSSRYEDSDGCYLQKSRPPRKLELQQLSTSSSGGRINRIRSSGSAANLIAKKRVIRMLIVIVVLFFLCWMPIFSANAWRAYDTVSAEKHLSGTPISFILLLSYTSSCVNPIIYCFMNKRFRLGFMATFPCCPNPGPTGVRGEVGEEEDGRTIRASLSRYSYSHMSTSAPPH
T1 sequence (P56481 whole entry): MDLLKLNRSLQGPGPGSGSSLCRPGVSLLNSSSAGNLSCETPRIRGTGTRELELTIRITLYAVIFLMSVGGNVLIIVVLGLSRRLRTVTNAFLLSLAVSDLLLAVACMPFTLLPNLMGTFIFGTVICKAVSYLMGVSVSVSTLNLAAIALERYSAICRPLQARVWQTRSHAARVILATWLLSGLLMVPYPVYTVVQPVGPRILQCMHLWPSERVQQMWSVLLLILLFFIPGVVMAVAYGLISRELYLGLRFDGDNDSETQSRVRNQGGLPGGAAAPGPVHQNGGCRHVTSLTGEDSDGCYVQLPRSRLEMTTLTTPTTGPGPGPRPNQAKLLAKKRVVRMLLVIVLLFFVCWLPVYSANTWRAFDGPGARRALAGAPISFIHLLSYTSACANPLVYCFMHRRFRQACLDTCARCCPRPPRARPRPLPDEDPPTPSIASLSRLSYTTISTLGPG

[3] = target: T2, Cholecystokinin receptor type A (Rattus norvegicus, UniProt P30551); assay: Evaluated for binding affinity measured by inhibiting [3H]Boc[Nle28,31]CCK27-33 specific binding to Cholecystokinin receptor in rat pancreas membranes at a KD concentration of 4.4 nM; format: cell membranes, Membrane
T2 sequence (P30551 whole entry): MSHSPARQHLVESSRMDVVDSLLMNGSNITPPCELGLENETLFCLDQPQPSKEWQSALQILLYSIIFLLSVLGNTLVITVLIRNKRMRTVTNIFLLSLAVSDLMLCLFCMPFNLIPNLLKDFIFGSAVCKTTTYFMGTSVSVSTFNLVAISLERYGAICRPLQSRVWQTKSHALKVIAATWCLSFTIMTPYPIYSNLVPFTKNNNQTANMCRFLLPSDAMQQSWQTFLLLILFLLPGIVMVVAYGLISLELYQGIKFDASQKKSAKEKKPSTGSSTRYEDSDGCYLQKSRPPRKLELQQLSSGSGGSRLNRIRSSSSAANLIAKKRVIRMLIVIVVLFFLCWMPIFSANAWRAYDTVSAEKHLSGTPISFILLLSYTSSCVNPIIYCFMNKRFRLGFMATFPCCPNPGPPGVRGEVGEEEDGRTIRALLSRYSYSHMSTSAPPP

EC50 (Rattus norvegicus) [nM]	EC50 (Cavia porcellus [2]) [nM]	Ki (Cholecystokinin receptor) [M]	Ki [3] [nM]	SMILES	EC50 (Cavia porcellus [1]) [nM]
40	> 10000	3e-07	340	CCCC[C@H](NC(=O)[C@H](Cc1c[nH]c2ccccc12)NC(=O)[C@@H](CCCCN)NC(=O)[C@H](CCCC)NC(=O)[C@H](Cc1ccc(OS(=O)(=O)O)cc1)NC(=O)[C@H](CC(=O)O)NC(=O)OC(C)(C)C)C(=O)N[C@@H](CC(=O)O)C(=O)N[C@@H](Cc1ccccc1)C(N)=O	15000
> 100000	> 10000	> 1e-05	> 10000	CCCC[C@H](NC(=O)[C@H](Cc1c[nH]c2ccccc12)NC(=O)[C@@H](CCCCN)NC(=O)[C@H](CCCC)NC(=O)[C@H](Cc1ccc(OS(=O)(=O)O)cc1)NC(=O)[C@H](CC(=O)O)NC(=O)OC(C)(C)C)C(=O)N[C@@H](CC(=O)O)C(N)=O	> 10000
> 1000	> 10000	> 0.00001	> 10000	CCCC[C@H](NC(=O)[C@H](Cc1c[nH]c2ccccc12)NC(=O)[C@H]1CCCCNC(=O)C[C@H](NC(=O)OC(C)(C)C)C(=O)N[C@@H](Cc2ccc(OS(=O)(=O)O)cc2)C(=O)N[C@@H](CCCC)C(=O)N1)C(=O)N[C@@H](CC(=O)O)C(N)=O	> 10000
2.8	3.2	1.91e-10	–	CCCC[C@H](NC(=O)[C@H](Cc1ccc(OS(=O)(=O)O)cc1)NC(=O)OC(C)(C)C)C(=O)NCC(=O)N[C@@H](Cc1c[nH]c2ccccc12)C(=O)N[C@@H](CCCC)C(=O)N[C@@H](CC(=O)O)C(=O)N[C@@H](Cc1ccccc1)C(N)=O (Boc-[sY][Nle]GW[Nle]DF-NH2)	–

SMILES	EC50 (Rattus norvegicus) [nM]	EC50 (Cavia porcellus [2]) [nM]	Ki (Cholecystokinin receptor) [M]	Ki [3] [nM]	EC50 (Cavia porcellus [1]) [nM]
CSCC[C@H](NC(=O)[C@H](Cc1ccc(OS(=O)(=O)O)cc1)NC(=O)[C@@H](N)CC(=O)O)C(=O)NCC(=O)N[C@@H](Cc1c[nH]c2ccccc12)C(=O)N[C@@H](CCSC)C(=O)N[C@@H](CC(=O)O)C(=O)N[C@@H](Cc1ccccc1)C(N)=O [SINCALIDE]	1	2	4.91e-10	–	–
